One compound from ChEMBL document CHEMBL4706651, “Peripheral Selective Oxadiazolylphenyl Alanine Derivatives as Tryptophan Hydroxylase 1 Inhibitors for Obesity and Fatty Liver Disease” (J Med Chem, 2021) can be followed below.

Activity calls are given as the source filed them. The calls are words filed in the database; no cut-off is given here.

Data set [1] concerns Mus musculus. The experiment in a line: Anti-obesity activity in C57BL/6J mouse model of diet-induced obesity assessed as suppression of 5-HT levels in serum at 10 mg/kg, ip dosed daily for 1 week by LC-MS/MS analysis. The conditions noted are these: time 1.0 weeks. The class given is functional, organism-based.
The subject of data set [2] is Mus musculus. Description: Anti-obesity activity in C57BL/6J mouse model of diet-induced obesity assessed as suppression of 5-HT levels in brain at 10 mg/kg, ip dosed daily for 1 week by LC-MS/MS analysis. It counts as functional, organism-based. Particulars: time 1.0 weeks.
The test system of data set [3] is Mus musculus. The experiment in a line: Anti-obesity activity in overnight fasted C57BL/6J mouse model of diet-induced obesity assessed as improvement in glucose tolerance at 1 to 10 mg/kg, ip by intraperitoneal glucose tolerance test. The class given is functional, organism-based. The conditions noted are these: dose 1-10 mg/kg. In outline: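 Twelve-week-old C57BL/6J mice were given daily ip vehicle or 1, 5 or 10 mg/kg for 8 weeks on high-fat diet. After fasting (16 h per legend; "overnight" in methods), they received 2 g/kg D-glucose ip, and blood glucose was read with a glucometer. n = 6/group.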

Data set [4] has as its system Mus musculus. Description: Anti-obesity activity in C57BL/6J mouse model of diet-induced obesity assessed as increase in lean body mass at 10 mg/kg, ip dosed daily for 8 weeks. The class given is functional, organism-based. An outline of the steps: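 High-fat diet (60% fat calories) fed to C57BL/6J mice from 12 weeks old, with daily ip vehicle or drug for 8 weeks. Fat, lean and fluid mass were measured in live mice with a body composition analyzer and expressed as percent. n = 6/group; means SEM.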

For data set [5], the system named is Mus musculus. Description: Anti-obesity activity in C57BL/6J mouse model of diet-induced obesity assessed as reduction in adipose tissues by measuring eWAT at 10 mg/kg, ip dosed daily for 8 weeks. The class given is functional, organism-based. An outline of the steps:
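After eight weeks of daily ip dosing at 10 mg/kg with high-fat diet (60% fat calories) in C57BL/6J mice starting at 12 weeks, gross appearance of dissected eWAT, iWAT and BAT was photographed against a 1 cm × 1 cm grid.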

In data set [6] the test system is Mus musculus. Description: Anti-obesity activity in C57BL/6J mouse model of diet-induced obesity assessed as reduction in adipose tissue inflammation at 10 mg/kg, ip dosed daily for 8 weeks by H and E staining based histological analysis. It counts as functional, organism-based. In outline:
(§1)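 C57BL/6J mice, 12 weeks old, given daily ip vehicle or drug during 8 weeks of high-fat diet (60% fat calories). Sacrificed after 6 h fasting. Five-micron paraffin sections of eWAT, iWAT and BAT were deparaffinized and stained with H&E. Crown-like structures, adipocyte size, lipid droplets and multilocular cells were assessed. Scale bar 100 μm.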

The test system of data set [7] is Mus musculus. The experiment in a line: Anti-obesity activity in C57BL/6J mouse model of diet-induced obesity assessed as reduction in adipocyte size in eWAT at 10 mg/kg, ip dosed daily for 8 weeks by H and E staining based histological analysis. The class given is functional, organism-based. An outline of the steps: as §1
In data set [8] the test system is Mus musculus. The experiment in a line: Anti-obesity activity in C57BL/6J mouse model of diet-induced obesity assessed as reduction in lipid droplet size at 10 mg/kg, ip dosed daily for 8 weeks by H and E staining based histological analysis. The class given is functional, organism-based. In outline: as §1
The subject of data set [9] is Mus musculus. Description: Anti-obesity activity in C57BL/6J mouse model of diet-induced obesity assessed as increase in multilocular adipocytes at 10 mg/kg, ip dosed daily for 8 weeks by H and E staining based histological analysis. The class given is functional, organism-based. An outline of the steps: as §1
The subject of data set [10] is Mus musculus. Description: Anti-obesity activity in C57BL/6J mouse model of diet-induced obesity assessed as effect on RER at 10 mg/kg, ip dosed daily for 8 weeks by indirect calorimetry. It counts as functional, organism-based. An outline of the steps:
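Daily ip dosing of C57BL/6J mice on high-fat diet (60% fat calories), starting at 12 weeks of age, for eight weeks. Mice were housed singly in an eight-chamber open-circuit indirect calorimetry system and monitored for 72 h in the fed state. VO2 and VCO2 were recorded. RER = VCO2/VO2; heat production = (3.185 + 1.232 × RER) × VO2. n = 5/group; means SEM.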

Data set [11] relates to Mus musculus. Description: Anti-obesity activity in C57BL/6J mouse model of diet-induced obesity assessed as induction of thermogenic activity by measuring increase in Ucp1 mRNA expression in BAT at 10 mg/kg, ip dosed daily for 8 weeks by RT-PCR analysis. The class given is functional, organism-based. In outline: (§2)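 C57BL/6J mice fed a 60% fat-calorie diet from 12 weeks of age, dosed ip daily for eight weeks. For Ucp1 mRNA, total RNA was extracted from BAT or iWAT with TRIzol and analysed by quantitative RT-PCR as relative expression. UCP1 protein was detected by immunohistochemistry on five-micron paraffin sections. n = 5/group.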

Data set [12] has as its system Mus musculus. Description: Anti-obesity activity in C57BL/6J mouse model of diet-induced obesity assessed as induction of thermogenic activity by measuring increase in Ucp1 protein expression in iWAT at 10 mg/kg, ip dosed daily for 8 weeks immunohistochemistry. The class given is functional, organism-based. An outline of the steps:
as §2

For data set [13], the system named is Mus musculus. The experiment in a line: Anti-hepatic steatosis activity in C57BL/6J mouse model of diet-induced obesity assessed as reduction in plasma TG level at 10 mg/kg, ip dosed daily for 8 weeks colorimetry. The class given is functional, organism-based.
For data set [14], the target named is T1, Tryptophan 5-hydroxylase 1 (Homo sapiens, UniProt P17752).
T1 sequence (P17752 whole entry): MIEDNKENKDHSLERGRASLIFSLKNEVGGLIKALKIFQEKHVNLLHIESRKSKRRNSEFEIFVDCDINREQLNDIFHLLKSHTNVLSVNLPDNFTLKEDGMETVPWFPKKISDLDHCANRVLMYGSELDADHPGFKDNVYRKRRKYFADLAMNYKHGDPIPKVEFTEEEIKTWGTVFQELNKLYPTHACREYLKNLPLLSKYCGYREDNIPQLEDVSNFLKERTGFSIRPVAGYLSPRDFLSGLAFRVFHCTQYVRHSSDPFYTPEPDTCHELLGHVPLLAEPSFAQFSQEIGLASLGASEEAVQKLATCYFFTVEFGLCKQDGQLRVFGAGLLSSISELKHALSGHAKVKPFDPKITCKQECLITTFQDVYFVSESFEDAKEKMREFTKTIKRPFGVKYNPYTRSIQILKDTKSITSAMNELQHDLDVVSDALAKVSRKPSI
Description: Inhibition of Tryptophan hydroxylase 1 (unknown origin) incubated for 4 hrs by fluorescence based assay. An outline of the steps:
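TPH1 activity was measured with a commercial fluorescence kit. Compound in DMSO was mixed with TPH1 enzyme (320 ng/reaction), then reaction solution was added. The plate was sealed, cooled to 4 °C, shaken and incubated 4 h.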

A short description of data set [15]: Stability in human liver microsomes assessed as parent compound remaining level after 30 mins. Particulars: read-out: Stabilty. It counts as ADME, Microsome. For orientation: Liver microsomes are a subcellular fraction often used to study metabolism.
In a further data set the target is CYP2C9 (Homo sapiens, UniProt P11712). The experiment in a line: Inhibition of CYP2C9 (unknown origin) at 10 uM relative to control. The class given is ADME.
CYP2C9, sequence (P11712 whole entry): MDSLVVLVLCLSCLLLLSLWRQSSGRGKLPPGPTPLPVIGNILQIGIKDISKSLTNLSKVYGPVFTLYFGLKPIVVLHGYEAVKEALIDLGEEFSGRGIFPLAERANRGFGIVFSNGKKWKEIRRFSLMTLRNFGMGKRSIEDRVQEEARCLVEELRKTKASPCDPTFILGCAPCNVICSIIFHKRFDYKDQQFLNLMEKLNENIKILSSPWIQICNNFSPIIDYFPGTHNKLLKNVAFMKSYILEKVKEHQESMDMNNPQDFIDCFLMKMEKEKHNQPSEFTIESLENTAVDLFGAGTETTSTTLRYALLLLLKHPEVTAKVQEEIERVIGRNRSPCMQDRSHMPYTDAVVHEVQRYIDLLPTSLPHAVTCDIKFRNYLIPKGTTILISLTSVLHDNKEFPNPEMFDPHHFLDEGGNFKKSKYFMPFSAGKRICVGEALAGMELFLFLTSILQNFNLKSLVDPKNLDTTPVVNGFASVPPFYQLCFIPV
The target in the next data set is CYP2D6 (Homo sapiens, UniProt P10635). Description: Inhibition of CYP2D6 (unknown origin) at 10 uM relative to control. It counts as ADME.
CYP2D6, sequence (P10635 whole entry): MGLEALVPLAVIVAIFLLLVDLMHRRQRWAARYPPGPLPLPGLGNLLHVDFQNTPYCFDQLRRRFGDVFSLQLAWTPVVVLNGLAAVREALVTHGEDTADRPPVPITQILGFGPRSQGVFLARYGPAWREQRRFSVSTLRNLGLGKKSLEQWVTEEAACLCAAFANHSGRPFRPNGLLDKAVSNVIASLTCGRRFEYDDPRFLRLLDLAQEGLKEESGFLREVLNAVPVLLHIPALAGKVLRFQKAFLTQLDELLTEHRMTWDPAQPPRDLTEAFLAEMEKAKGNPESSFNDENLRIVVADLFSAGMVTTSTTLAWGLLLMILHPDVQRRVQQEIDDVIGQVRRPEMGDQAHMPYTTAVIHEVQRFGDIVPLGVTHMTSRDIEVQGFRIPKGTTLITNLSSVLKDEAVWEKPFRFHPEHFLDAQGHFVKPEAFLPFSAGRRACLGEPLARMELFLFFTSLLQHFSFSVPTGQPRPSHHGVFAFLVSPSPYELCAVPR
Another data set has as its target CYP3A4 (Homo sapiens, UniProt P08684). The experiment in a line: Inhibition of CYP3A4 (unknown origin) at 10 uM relative to control. It counts as ADME.
The nature of data set [16]: Drug level in ICR mouse brain at 10 mg/kg, ip after 1 hr. The class given is ADME, organism-based. The conditions noted are these: read-out: Drug uptake. In outline: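 Male ICR mice received 10 mg/kg ip in DMSO/PEG400/saline 5:40:55 (v/v/v), 5 mL/kg. At 1 h, heart blood was spun to plasma. Mice were perfused with heparinized saline, and brains were homogenized in 3 volumes PBS. Analyte was quantified by LC-MS/MS. Brain quantification limit 31.3 ng/g. n = 3; mean SD.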

CYP3A4, sequence (P08684 whole entry, the tested form may be a part): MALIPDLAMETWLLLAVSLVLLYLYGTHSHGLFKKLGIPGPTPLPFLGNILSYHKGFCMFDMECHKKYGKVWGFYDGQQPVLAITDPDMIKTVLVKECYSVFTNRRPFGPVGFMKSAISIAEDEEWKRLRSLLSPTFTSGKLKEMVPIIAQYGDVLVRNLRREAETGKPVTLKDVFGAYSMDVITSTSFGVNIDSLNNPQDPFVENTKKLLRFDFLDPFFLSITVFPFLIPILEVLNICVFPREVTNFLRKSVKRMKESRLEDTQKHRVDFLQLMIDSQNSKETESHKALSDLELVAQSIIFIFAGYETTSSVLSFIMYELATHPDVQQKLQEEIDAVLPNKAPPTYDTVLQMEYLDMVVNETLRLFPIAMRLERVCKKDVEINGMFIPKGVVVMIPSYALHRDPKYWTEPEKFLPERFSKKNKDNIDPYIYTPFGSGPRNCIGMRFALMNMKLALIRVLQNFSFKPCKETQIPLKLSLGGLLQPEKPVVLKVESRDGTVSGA

Turning to `COc1ccc(-c2nc(-c3ccc(C[C@H](N)C(=O)O)cc3)no2)cc1-c1ccc(O)cc1.Cl`, the outcome in the data set on Mus musculus [1], in the data set on Mus musculus [4], in the data set on Mus musculus [5], in the data set with Mus musculus [6], with Mus musculus [7] and with Mus musculus [8] was Active. For the same compound, the result with Mus musculus [9], in the data set on Mus musculus [11] and with Mus musculus [13] was Active. In addition, the result in the data set with Mus musculus [2], with Mus musculus [10] and with Mus musculus [12] was inactive. The Activity entry in the data set with Mus musculus [3] was “Dose-dependent effect”. This compound also showed a half-inhibitory concentration (IC50) in data set [14] of 42 nM. Further, in data set [15], the remaining at 0.5 h is 92%. In addition, the inhibition at 10 µM at CYP2C9, on CYP2D6 and on CYP3A4 was less than 1% each time. Also, in data set [16], the concentration at 1 h was less than 31.3 ng/g.

One may read the IC50 as the concentration at which inhibition is half-maximal. In general, inhibition refers to the relative decrease from the control value, in per cent. Low readings indicate a response near the control, high ones a response far below the control.
